Calls of active or inactive are those of the source. The calls are words filed in the database; no cut-off is given here.
Tests used:
[1] = biological target: T1, Adenosine receptor A3 (Homo sapiens) (UniProt P0DMS8); assay: Displacement of [3H]NECA from human adenosine A3 receptor expressed in HEK293 cell membrane at 10 uM incubated for 180 mins by microplate beta scintillation counting based radioligand inhibition assay relative to control
T1 sequence (whole entry): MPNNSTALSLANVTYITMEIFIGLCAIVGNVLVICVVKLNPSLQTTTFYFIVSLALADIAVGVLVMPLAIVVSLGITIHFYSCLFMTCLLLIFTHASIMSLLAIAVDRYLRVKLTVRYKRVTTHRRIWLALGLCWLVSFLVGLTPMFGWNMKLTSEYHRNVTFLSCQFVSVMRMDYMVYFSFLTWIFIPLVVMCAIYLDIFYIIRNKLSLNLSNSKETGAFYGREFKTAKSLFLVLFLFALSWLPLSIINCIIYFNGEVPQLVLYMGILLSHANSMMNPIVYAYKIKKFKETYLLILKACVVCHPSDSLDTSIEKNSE

Adenosine receptor A1 = biological target: T2, Adenosine receptor A1 (Homo sapiens, UniProt P30542); assay: Displacement [3H]DPCPX from human adenosine A1 receptor expressed in CHO cell membrane incubated for 60 mins by microplate beta scintillation counting based radioligand inhibition assay; format: cell membranes
T2 sequence (P30542 whole entry): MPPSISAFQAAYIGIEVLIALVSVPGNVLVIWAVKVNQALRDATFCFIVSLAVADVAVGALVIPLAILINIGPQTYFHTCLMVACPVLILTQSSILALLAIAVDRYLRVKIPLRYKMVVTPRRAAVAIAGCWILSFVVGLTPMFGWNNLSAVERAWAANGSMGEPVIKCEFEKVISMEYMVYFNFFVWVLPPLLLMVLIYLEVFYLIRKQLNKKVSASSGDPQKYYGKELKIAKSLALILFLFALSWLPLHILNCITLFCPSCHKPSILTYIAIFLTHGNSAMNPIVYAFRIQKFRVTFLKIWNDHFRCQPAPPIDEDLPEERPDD

Adenosine receptor A3 = biological target: T3, Adenosine receptor A3 (Homo sapiens, UniProt P0DMS8); assay: Displacement of [3H]NECA from human adenosine A3 receptor expressed in HeLa cell membrane incubated for 180 mins by microplate beta scintillation counting based radioligand inhibition assay; format: cell membranes
T3 sequence (P0DMS8 whole entry): T1 sequence (whole entry)

Adenosine receptor A2b = biological target: T4, Adenosine receptor A2b (Homo sapiens, UniProt P29275); assay: Displacement of [3H]DPCPX from human adenosine A2B receptor expressed in HEK cell membrane incubated for 30 mins by microplate beta scintillation counting based radioligand inhibition assay; format: cell membranes
T4 sequence (P29275 whole entry): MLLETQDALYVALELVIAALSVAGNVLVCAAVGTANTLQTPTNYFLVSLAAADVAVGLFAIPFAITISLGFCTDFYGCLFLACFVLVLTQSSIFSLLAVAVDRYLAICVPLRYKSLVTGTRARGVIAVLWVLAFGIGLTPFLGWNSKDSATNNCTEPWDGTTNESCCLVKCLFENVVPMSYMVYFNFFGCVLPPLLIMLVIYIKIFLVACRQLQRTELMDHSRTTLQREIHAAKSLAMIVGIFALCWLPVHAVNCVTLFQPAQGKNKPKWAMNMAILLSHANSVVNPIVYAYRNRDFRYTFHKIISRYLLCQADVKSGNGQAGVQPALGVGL

Adenosine receptor A2a [2] = biological target: T5, Adenosine receptor A2a (Homo sapiens, UniProt P29274); assay: Displacement of [3H]ZM241385 from human adenosine A2A receptor expressed in HeLa cells by beta scintillation counting analysis; format: cell-based
T5 sequence (P29274 whole entry): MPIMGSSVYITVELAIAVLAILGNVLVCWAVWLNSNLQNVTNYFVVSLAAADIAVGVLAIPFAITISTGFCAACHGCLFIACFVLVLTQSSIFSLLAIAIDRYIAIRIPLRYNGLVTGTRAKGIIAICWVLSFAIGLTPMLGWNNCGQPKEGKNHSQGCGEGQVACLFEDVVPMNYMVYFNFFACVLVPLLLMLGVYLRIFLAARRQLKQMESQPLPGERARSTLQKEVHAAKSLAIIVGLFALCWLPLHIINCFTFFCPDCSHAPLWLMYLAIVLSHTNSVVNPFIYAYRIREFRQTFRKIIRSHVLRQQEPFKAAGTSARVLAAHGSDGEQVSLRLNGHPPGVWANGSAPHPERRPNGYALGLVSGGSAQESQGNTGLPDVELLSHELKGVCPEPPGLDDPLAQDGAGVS

Blood [3] = assay: Inhibition of ADP-stimulated platelet aggregation in human whole blood assessed as decrease in platelet activation measured upto 15 mins by whole blood aggregometry assay; format: functional, tissue-based
Summary of the method: (§1)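 Human whole blood was pre-incubated 5 min with compound dissolved in 0.1% DMSO, or with 0.1% DMSO alone. Test concentrations were 10, 30 or 50 μM. Aggregation was triggered with 6.4 μM ADP or 1 μg/mL collagen and monitored for up to 15 min on a five-channel Multiplate analyzer. Read-out was area under the aggregation curve, n = 13 donors, paired Student's t-test.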

Blood [4] = assay: Inhibition of collagen-stimulated platelet aggregation in human whole blood assessed as decrease in platelet activation measured upto 15 mins by whole blood aggregometry assay; format: functional, tissue-based
Summary of the method: as §1

Adenosine receptor A2a [5] = biological target: T5, Adenosine receptor A2a; assay: Displacement of [3H]CGS21680 from human adenosine A2A receptor expressed in HEK293 cell membrane incubated for 30 mins by microplate beta scintillation counting based radioligand inhibition assay
[6] = biological target: T6, Adenosine receptor A2b (Homo sapiens) (UniProt P29275); assay: Displacement of [3H]DPCPX from human adenosine A2B receptor expressed in HEK cell membrane at 10 uM incubated for 30 mins by microplate beta scintillation counting based radioligand inhibition assay relative to control; format: cell membranes; conditions: HEK293
T6 sequence (whole entry): T4 sequence (P29275 whole entry)

Blood [7] = assay: Inhibition of thrombus in human whole blood measured after 10 mins by microscopic analysis; format: functional, tissue-based
Summary of the method: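 Citrated human blood labelled with anti-CD61-PE, given compound or 0.1% DMSO 5 min beforehand, recalcified with 1 mM CaCl2, then perfused through type I collagen-coated channels at 20 dyn/cm2 for 5 min. Fluorescent thrombus area summed per donor (thrombi >50 μm2). Paired t-test, n = 9.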

Structure (SMILES)	inhibition [1] [%]	Ki (Adenosine receptor A1) [nM]	Ki (Adenosine receptor A3) [nM]	further results
CCNC(=O)[C@H]1O[C@@H](n2cnc3c(NCCCc4ccccc4)ncnc32)[C@H](O)[C@@H]1O	–	–	4.5	Ki (Adenosine receptor A2b): 1380 nM; IC50 (Adenosine receptor A2a [2]): 14600 nM; inhibition (Blood [3]): Active; inhibition (Blood [4]): Active
Nc1ncnc2c1ncn2[C@@H]1O[C@H](CO)[C@@H](O)[C@H]1OCOCCCc1ccccc1	29	–	–	–
Nc1nc(C#Cc2ccccc2)nc2c1ncn2[C@@H]1O[C@H](CO)[C@@H](O)[C@H]1O	–	646	42	Ki (Adenosine receptor A2a [5]): 1040 nM
Nc1nc(C#Cc2ccccc2)nc2c1ncn2[C@@H]1O[C@H](CO)[C@@H](O)[C@@H]1O	–	–	1230	–
Nc1ncnc2c1nc(C#Cc1ccccc1)n2[C@H]1C[C@H](O)[C@@H](CO)O1	–	–	879	Ki (Adenosine receptor A2a [5]): 1990 nM
OC[C@H]1O[C@@H](n2cnc3c(NCCCc4ccccc4)nc(Cl)nc32)C[C@@H]1O	–	13300	8770	inhibition [6]: 1%
Nc1ncnc2c1ncn2[C@H]1C[C@H](O)[C@@H](CO)O1	5	–	–	inhibition [6]: 12%

Further lines, with some results ahead:

inhibition [1] [%]	Ki (Adenosine receptor A1) [nM]	Ki (Adenosine receptor A3) [nM]	Structure (SMILES)	further results
8	–	–	Nc1ncnc2c1nc(CCc1ccccc1)n2[C@@H]1O[C@H](CO)[C@@H](O)[C@H]1O	–
–	864	–	OC[C@H]1O[C@@H](n2cnc3c(NCCCCc4ccccc4)ncnc32)[C@H](O)[C@@H]1O	–
–	–	856	Nc1ncnc2c1nc(C#Cc1ccccc1)n2[C@@H]1O[C@H](CO)[C@@H](O)[C@H]1O	–
–	1940	8610	Nc1nc(CCc2ccccc2)nc2c1ncn2[C@@H]1O[C@H](CO)[C@@H](O)[C@H]1O	–
54	–	–	Nc1nc(CCc2ccccc2)nc2c1ncn2[C@@H]1O[C@H](CO)[C@@H](O)[C@@H]1O	–
–	803	–	CCNC(=O)[C@H]1O[C@@H](n2cnc3c(NCCCCc4ccccc4)ncnc32)[C@H](O)[C@@H]1O	–
44	–	–	Nc1ncnc2c1nc(CCc1ccccc1)n2[C@H]1C[C@H](O)[C@@H](CO)O1	–
–	78.8	54.6	OC[C@H]1O[C@@H](n2cnc3c(NCCCc4ccccc4)ncnc32)[C@H](O)[C@@H]1O	inhibition (Blood [3]): Active; inhibition (Blood [7]): Active

Reference: ChEMBL document CHEMBL4828708 (Eur J Med Chem, 2021)
